High-throughput results as filed in PubChem BioAssay.
NTR1 ag = activates human neurotensin receptor 1. P30989. NTR1-U2OS beta-arrestin-GFP spot imaging, agonist mode. activation, % at 20 µM. 330,000 tested, 0.17% active;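 active = activation at or above 40% of the spot to cytoplasm intensity ratio, with at least 20 cells analyzed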;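 also: 0% = DMSO without peptide and 100% = 100 nM NTR1 peptide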
Target sequence (P30989 whole entry, looked up): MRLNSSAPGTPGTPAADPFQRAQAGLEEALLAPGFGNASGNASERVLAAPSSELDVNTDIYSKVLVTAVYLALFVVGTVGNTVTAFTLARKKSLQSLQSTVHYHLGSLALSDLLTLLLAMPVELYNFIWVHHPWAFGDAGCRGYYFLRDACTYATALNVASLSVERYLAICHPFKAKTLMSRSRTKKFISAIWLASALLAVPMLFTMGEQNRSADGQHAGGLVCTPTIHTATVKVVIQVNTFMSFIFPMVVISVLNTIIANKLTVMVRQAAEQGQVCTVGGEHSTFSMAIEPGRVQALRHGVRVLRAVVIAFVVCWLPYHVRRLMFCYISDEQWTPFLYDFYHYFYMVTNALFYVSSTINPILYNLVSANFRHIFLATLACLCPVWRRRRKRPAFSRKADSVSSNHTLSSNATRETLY
TbMetRS inhib = Trypanosoma brucei MetRS inhibition. purified T. brucei MetRS, ATP depletion, Kinase-Glo luminescence. inhibition, % at 11.9 µM. 360,000 tested, 0.4% active. AID 624268;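 active = inhibition above a per-plate cutoff of the control wells' mean inhibition plus 3 SD, cut at about 5.5% in these data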;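 also: 0% = DMSO wells median and 100% = median of wells with control inhibitor compound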
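Test system – parasite MetRS enzyme · Reagent – substrates ATP, L-methionine and bulk Escherichia coli tRNA · Doses – 11.9 µM compound single dose, 0.9% DMSO · Times – 15 min enzyme-compound preincubation, 2 h reaction, 10 min detection, 25 °C · Signal – Kinase-Glo luminescence, ATP depletion format · Controls – DMSO-only wells as low control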
aDG glyco up = alpha-DG glycosylation activation. activation, % at 10 µM. AID 624168. 360,000 tested, 0.22% active. Pro5-aDG cells, alpha-DG glycosylation AlphaScreen (IIH6); 0% Pro5, 100% B10-LARGE cell signal;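 active = activation of at least 8% versus controls, or a plate z-score of at least 8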;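 also: Pro5 are CHO cells carrying HIG-tagged alpha-DG that lacks glycosylation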
MC4R antagonist = blocks human MC4R cAMP signaling; inhibition, % at 6.5 µM; P32245; MC4R-expressing cells, MTII-stimulated cAMP, LANCE TR-FRET; 360,000 tested, 0.48% active; AID 540295;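 active = inhibition above its plate's cutoff, the mean of tested wells on that plate plus 3 SD, cut at about 29% in these data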;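 also: 0% = Melanotan II alone and 100% = Melanotan II plus saturating MCL0020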
Target sequence (P32245 whole entry, looked up): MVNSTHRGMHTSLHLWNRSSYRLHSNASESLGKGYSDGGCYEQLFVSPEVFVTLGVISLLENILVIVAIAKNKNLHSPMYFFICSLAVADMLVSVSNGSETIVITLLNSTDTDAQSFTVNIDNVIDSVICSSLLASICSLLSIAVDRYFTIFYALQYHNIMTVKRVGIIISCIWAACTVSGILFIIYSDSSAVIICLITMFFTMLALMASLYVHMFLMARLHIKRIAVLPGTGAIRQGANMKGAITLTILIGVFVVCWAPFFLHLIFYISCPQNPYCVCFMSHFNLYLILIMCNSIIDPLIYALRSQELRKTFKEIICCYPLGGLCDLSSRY
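System – human MC4R-expressing U2OS cells · Also added – Melanotan II · Dosing – one concentration, 6.5 µM nominal · Timing – 30-min compound, 1-h challenge, 1-h detection, room temperature · Measured by – Eu-cAMP/anti-cAMP TR-FRET, emission 671 nm · Replicates – singlicate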
TAG inh = inhibitors of triacylglycerol accumulation | H9c2 cells, Nile Red lipid (TAG) fluorescence; cells loaded with 200 µM oleic acid | inhibition, % at 12.5 µM | 230,000 tested, 0.66% active | AID 651582;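 active = pattern-corrected inhibition of lipid staining of at least 50% with the nuclear-stain viability signal not falling by more than 50%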;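 also: 0% = DMSO wells and 100% = triacsin C control wells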
MC4R barr agon = agonists of human melanocortin 4 receptor (MC4R) beta-arrestin; U2OS MC4R beta-arrestin complementation, luminescence; percent of melanotan II response, DMSO zero; activation, % at 8.9 µM; AID 540308; 360,000 tested, 0.98% active;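 active = activation above a per-plate cutoff, the mean activation of sample wells on that plate plus 3 SD, cut at about 8% in these data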
NTR1 ag confirm = NTR1 (human) agonism, confirmed | shares compounds with NTR1 ag | NTR1-U2OS beta-arrestin-GFP translocation imaging | activation, % at 20 µM | 480 tested, 38% active | AID 504550;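 active = mean activation at 20 µM of at least 40%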;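 also: 0% = DMSO without peptide and 100% = 100 nM NTR1 peptide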
An asterisk follows results filed as active; x = no result given. Rows were chosen to be rich in hits. Some 2.4% of all compounds tested hit in one or more screens of this group.

SMILES | NTR1 ag | TbMetRS inhib | aDG glyco up | MC4R antagonist | TAG inh | MC4R barr agon | NTR1 ag confirm
COc1cc2c3nnc(-c4ccccc4)c-3cn(Cc3ccccc3F)c2cc1OC | 114.9* | x | x | x | x | x | 90.1*
COC(=O)c1cc(=O)n(Cc2cccs2)c(=Nc2ccc(F)cc2)s1 | 41.7* | -0.3 | 0.4 | 19.0 | 12.2 | 1.2 | 36.1
O=C(/C(=C/c1ccc(Cl)cc1)c1nc2ccccc2[nH]1)c1cccs1 | 53.5* | 0.1 | -0.2 | 8.7 | x | -1.7 | 62.5*
CCOc1ccccc1C(=O)NC(C)CCc1ccccc1 (centres undefined) | 1.2 | -0.4 | 0.0 | 4.5 | -60.0 | 1.6 | x
Cc1c(CCOC(=O)CC23CC4CC(CC(C4)C2)C3)sc[n+]1CC(=O)c1ccc(Br)cc1 | 11.2 | -0.5 | -0.3 | -0.4 | -3.9 | -0.4 | x
COc1ccc(CNc2oc(COc3ccccc3Cl)nc2C#N)cc1 | 1.9 | -0.1 | -0.1 | 6.1 | x | 6.6 | x
O=[N+]([O-])c1cc(C(F)(F)F)ccc1NCCNC(=S)Nc1ccc(Cl)cc1 | 41.1* | 0.5 | 0.4 | 5.0 | x | -2.1 | 16.6
c1ccc(CN2CCC(Nc3nc(-c4ccccc4)nc4ccccc34)CC2)cc1 | 42.0* | -0.7 | -0.9 | 5.4 | 45.3 | 3.6 | 41.7*
Cc1ccc(Sc2c([N+](=O)[O-])c(=O)n(C)c3ccccc23)cc1 | 66.6* | -0.8 | -0.2 | 12.4 | x | -3.2 | 72.7*
CC(C)(C)NC(=O)C(c1ccccc1F)n1c(=O)c(-c2cc3ccccc3[nH]2)nc2ccccc21 (centres undefined) | x | -0.1 | 1.2 | x | x | x | x
O=C(CCn1c(=O)[nH]c2ccccc2c1=O)N1CCN(c2cccc(C(F)(F)F)c2)CC1 | 1.9 | -1.2 | -0.1 | 8.9 | -4.1 | 2.2 | x
Cc1cc(Br)c2c(c1)/C(=C/C(=O)c1cccs1)C(=O)N2 | 62.6* | 0.4 | 0.3 | -1.6 | -12.7 | 6.2 | 41.4*
O=C(c1cccnc1Cl)N1CCOCC1 | 2.8 | 0.1 | -0.1 | 2.3 | -3.6 | -1.1 | x
CCOC(=O)c1ccc(NC(=O)C2CCCN(S(=O)(=O)c3ccc(F)cc3)C2)cc1 (centres undefined) | 53.4* | -0.3 | 0.2 | -4.0 | x | -0.8 | 22.2
CCCNC(=O)C1(C)CCN(C(=O)c2sccc2C)C1 (centres undefined) | x | -0.2 | 0.3 | 19.0 | 3.6 | 0.9 | x
CCOC(=O)c1cc(-c2ccccc2)sc1NC(=O)C(C)C | 2.0 | 0.6 | -0.1 | 11.7 | x | 0.6 | x
CCCCn1nnnc1C(c1ccccc1)N1CCCN(Cc2ccc(F)cc2)CC1 (centres undefined) | x | -1.3 | -0.1 | x | x | x | x
N=c1c(C(=O)NCc2ccc(F)cc2)cc2c(=O)n3ccccc3nc2n1Cc1ccco1 | 41.3* | 0.4 | 0.9 | -38.4 | -4.1 | -2.6 | 22.1
CN1C(=O)/C(=C/c2ccc(OCc3ccc(F)cc3)cc2)N(C)C1=S | 0.3 | -1.5 | 0.1 | -1.7 | -22.8 | -0.5 | x
CC1(Oc2ccc3ccccc3c2)CCN(Cc2cccn2-c2nccs2)C1 (centres undefined) | x | -0.2 | 0.7 | 0.1 | -22.5 | -1.7 | x
CNC(=O)c1cccc(NC(=O)c2cc(-c3ccccc3)nc3c2cnn3C(C)C)c1 | 55.0* | -0.6 | -0.4 | 1.2 | 23.2 | -1.6 | 33.3
Clc1cc(Cl)cc(Nc2ccccc2CN(C/C=C/c2ccc3c(c2)OCO3)Cc2ccccc2)c1 | x | -0.8 | 0.0 | 4.9 | -5.8 | -1.8 | x
CCOc1cc(/C=C2/C(=O)ON=C2C)ccc1OCc1ccccc1 | 47.9* | x | x | x | x | x | 53.8*
COc1ccc(/C=C(/NC(=O)c2ccc(OC)cc2)C(=O)NCCc2c[nH]c3ccccc23)cc1 | 4.5 | -0.1 | -0.1 | 4.5 | x | -1.6 | x
CN(C(=O)COc1ccccc1C(=O)NCCOc1ccccc1)c1ccccc1 | 106.8* | -0.1 | -0.2 | 27.2 | x | 3.5 | 62.7*
SMILES | NTR1 ag | TbMetRS inhib | aDG glyco up | MC4R antagonist | TAG inh | MC4R barr agon | NTR1 ag confirm
CC(C)C(NC(=O)c1ccccc1)C(=O)N1CCCCCC1 (centres undefined) | -1.4 | -0.3 | 0.0 | 1.3 | x | -0.7 | x
CCN1CCN(CCCNC(=O)c2ccc(/C=C3/Sc4ccccc4N(Cc4ccccc4F)C3=O)cc2)CC1 | 41.1* | -0.4 | 0.9 | -1.7 | 15.9 | 7.1 | 6.8
CCC(C)Sc1cccc(-c2nc3ccccn3c2NCc2ccccc2)c1 (centres undefined) | 40.3* | 0.5 | 0.7 | 13.2 | -12.8 | 4.5 | -4.4
COC(=O)c1ccc2c(=O)n(CCCCCC(=O)N3CCN(c4ccccc4)CC3)c(=O)[nH]c2c1 | 46.6* | -3.5 | 0.3 | 2.6 | 14.0 | 0.0 | 64.2*
Cc1cc(C)c2c(c1)/C(=C/C(=O)c1ccc(Br)s1)C(=O)N2 | 57.8* | 0.3 | -1.1 | 12.5 | x | -0.5 | 68.3*
O=C1Nc2ccc(Br)cc2/C1=C/C1CC=CCC1 (centres undefined) | 42.1* | -0.9 | -0.2 | 6.5 | -9.7 | 2.8 | 8.7
O=C(CSc1ccc(Cl)cc1)Nc1cccc(-c2nc3ncccc3o2)c1 | 52.1* | 0.1 | -0.1 | 10.9 | 30.2 | -0.9 | 33.0
COc1ccc(CCNC(=O)c2cc3c(=O)n4cccc(C)c4nc3n(Cc3ccco3)c2=N)cc1OC | 41.5* | -1.0 | -0.1 | -36.9 | x | -3.3 | 11.5
COc1ccc2sc(-c3ccc(S(C)(=O)=O)cc3)c(C#CCO)c2c1 | 56.6* | -0.5 | 0.5 | 11.2 | 4.9 | 1.5 | 56.8*
CC(C)C(=O)OC/C(O)=C(\C#N)c1nc2ccccc2[nH]1 | -0.8 | -0.8 | -0.2 | 3.1 | -0.8 | -2.0 | x
N#C/C(=C\c1ccccc1[N+](=O)[O-])C(=O)NCc1ccccc1 | 3.1 | 0.2 | 0.1 | 11.5 | 10.5 | -0.1 | x
CS(=O)(=O)Nc1cccc(NC(=O)c2cccc3c(-c4ccc(F)c(F)c4)coc23)c1 | x | 0.3 | 0.1 | 11.9 | -12.4 | -0.8 | x
COC(=O)c1cc(=O)n(-c2ccc(F)cc2)c(=Nc2ccc(F)cc2)s1 | 50.1* | 0.2 | -0.4 | 16.6 | 9.9 | 0.3 | 51.7*
Oc1ccc(/C=N/Nc2nc(N3CCCCCC3)nc(N3CCCCCC3)n2)c(O)c1 | 43.6* | -0.4 | -0.1 | 15.6 | 18.5 | 2.2 | 39.2
COc1ccc(NC2=NC(=S)N(c3ccccc3C)C23CCCCC3)cc1 | 0.4 | -0.3 | -0.1 | 17.9 | -32.4 | 3.6 | x
O=C(OCc1ccc(COC(=O)c2ccc(O)cc2)cc1)c1ccc(O)cc1 | 45.6* | 0.4 | 0.1 | 10.3 | x | 3.9 | -1.3
CCN1CCN(S(=O)(=O)c2ccc(Cl)c(C(=O)N(C)Cc3ccc(C(C)(C)C)cc3)c2)CC1 | x | -0.4 | -0.3 | 4.8 | -8.8 | 0.4 | x
CN(C)S(=O)(=O)c1ccc(NC(=O)c2c(F)cccc2Cl)cc1 | 49.3* | -0.1 | -0.5 | -0.4 | 6.7 | -1.1 | -5.1
O=C(c1ccc2c(c1)[nH]c(=S)n1c3ccccc3nc21)N1CCN(c2ncccn2)CC1 | -1.6 | -0.8 | -0.1 | -4.7 | 4.5 | 2.3 | x
